Sampled rows, rich in hits. Any-hit rate of the full collection: about 3.2%.
14-3-3 Bad inh – disrupts binding of bovine 14-3-3 zeta to phospho-Bad peptide. P63103. TR-FRET 14-3-3zeta/Dy647-pBad peptide displacement, 1 h. inhibition, % at 21.7 µM. 0.71% of 220,000 active;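 active = inhibition above about 70%, limit read from the data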
Bim-Mcl-1 – human Bim-Mcl-1 interaction inhibition. inhibition, % at 10 µM. Bead-based flow cytometry, Bim peptide-Mcl-1 binding. 0.1% of 190,000 active; in the data active = inhibition above about 40%
Hck Nef HTS – inhibitors of human Hck kinase activated by Nef. P08631. Recombinant Hck-YEEI plus Nef, Z-Lyte FRET kinase assay. inhibition, % at 20 µM. 0.68% of 220,000 active;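 active = Hck-Nef kinase inhibition above about 50%, limit read from the data; inactive = inhibition below that limit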
Target sequence (P08631 whole entry, looked up): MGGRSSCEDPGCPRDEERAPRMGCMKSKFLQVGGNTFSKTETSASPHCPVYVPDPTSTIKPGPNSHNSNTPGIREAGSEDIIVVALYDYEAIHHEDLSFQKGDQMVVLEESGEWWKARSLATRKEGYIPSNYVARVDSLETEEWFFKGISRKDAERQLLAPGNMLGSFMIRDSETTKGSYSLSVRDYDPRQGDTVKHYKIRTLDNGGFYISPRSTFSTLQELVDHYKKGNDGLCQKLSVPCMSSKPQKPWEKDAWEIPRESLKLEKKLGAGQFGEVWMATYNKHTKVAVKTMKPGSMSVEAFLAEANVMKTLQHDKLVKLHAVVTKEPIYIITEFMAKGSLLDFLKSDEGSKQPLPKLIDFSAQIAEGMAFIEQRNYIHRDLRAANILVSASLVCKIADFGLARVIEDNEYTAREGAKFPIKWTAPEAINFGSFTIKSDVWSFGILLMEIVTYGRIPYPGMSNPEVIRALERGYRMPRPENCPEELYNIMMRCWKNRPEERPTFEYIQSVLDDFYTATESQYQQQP
Mcl1-Noxa inh – Mcl-1/Noxa interaction inhibition; TR-FRET Mcl-1/Noxa peptide binding, 2 h; AID 1022; Q07820; inhibition, % at 21.7 µM; 1.5% of 220,000 active;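 active = compounds that cut the protein-peptide binding signal by more than 50% relative to plate controls in a single-dose test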;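 also: His-tagged Mcl-1 with rhodamine Noxa BH3 peptide and terbium anti-His antibody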
Mcl1 Bid PPI – disrupts binding of human Mcl-1 to Bid peptide; 0.97% of 220,000 active; Q07820; TR-FRET Mcl-1/Bid-Dy647 peptide binding, 1536-well; inhibition, % at 21.7 µM;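 active = compounds that cut the binding signal by more than half at the single screening dose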;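 also: His-tagged Mcl-1 with europium anti-His antibody binding Bid BH3 peptide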
Biofilm kill mix – mixtures killing C. albicans biofilm | C. albicans biofilm persisters + clotrimazole, fluorescence viability; primary screen in compound mixtures of four per well | inhibition, % at 7.6 µM | 0.02% of 120,000 active;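 active = inhibition above 30.3% in the primary screen of four-compound pools, then above 30% when the compound was retested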;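 also: compounds exposed to preformed 24 h biofilms for 48 h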
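Test system: C. albicans biofilms. Buffer or medium: RPMI/MOPS medium, pH 7.0. Timing: 48 h compound exposure at 37 °C. Technique: Alamar Blue fluorescence. Evaluation: percent inhibition of biofilm viability.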
Of the large screens only hits and unclear results are named; the others gave an inactive call; [ ] = another dose, or the depositor's remark.

O=C(Cn1ncn2c(cc3ccccc32)c1=O)NCc1ccco1	Mcl1-Noxa inh 69 (no result: Biofilm kill mix)
COc1cc(NS(=O)(=O)c2ccc(NC(=S)NC(=O)/C=C/c3ccc(OC)c(OC)c3)cc2)ncn1	Mcl1-Noxa inh 59
CC(C)NS(=O)(=O)c1ccc(OCC(=O)Nc2ccc(F)cc2)cc1	Bim-Mcl-1 58.0
Cc1nc(-c2cc(C#N)c(Sc3ccc(Cl)cc3Cl)nc2C)cs1	none (no result: Bim-Mcl-1)
OCCN1CCN(CC(O)COc2ccc(-c3ccccc3)cc2)CC1 (stereo not drawn)	14-3-3 Bad inh 84 (no result: Biofilm kill mix)
O=C(Nc1cccnc1)c1ccccc1F	none (no result: Biofilm kill mix)
O=C(COc1ccc2ccccc2c1)Nc1cccc2c1C(=O)NC2=O	Hck Nef HTS 60, Mcl1 Bid PPI 60
CCOC(=O)c1ccc(-n2nc(C(F)(F)F)c3c(C)cc(=O)oc32)cc1	none (no result: 14-3-3 Bad inh, Bim-Mcl-1, Mcl1-Noxa inh, Mcl1 Bid PPI, Biofilm kill mix)
CC(=O)Cc1cc(O)c2ccccc2c1OC(=O)c1ccc(Br)cc1	Mcl1 Bid PPI 96.2 (no result: Bim-Mcl-1)
CN(C)c1nc(N(C)C)nc(N2CC(=O)N(c3ccccc3)C2=N)n1	none
COc1cc2c(ccc3cc(OC)c(OC)c(O)c32)cc1O	14-3-3 Bad inh 77.7, Hck Nef HTS 67.4, Mcl1-Noxa inh 107.3 (no result: Bim-Mcl-1)
CC1=NN(c2ccccc2)C(=O)/C1=C\c1c(C)[nH]n(-c2ccccc2)c1=O	none (no result: Biofilm kill mix)
Cn1c(/N=C/c2c(O)ccc3ccccc23)nc2ccccc21	Mcl1 Bid PPI 56.5 (no result: Biofilm kill mix)
Cc1ccc(NS(=O)(=O)c2cc(NC(=O)c3ccc4c(c3)NC(=O)CS4)ccc2Cl)c(C)c1	none
CN(C)C(=O)c1cccn1-c1ncc(C(F)(F)F)cc1Cl	none
CS(=O)(=O)N1CCCC(C(=O)N2CCN(c3cccc(Cl)c3)CC2)C1 (stereo not drawn)	none
CCN(CC)c1ccc(NC(=O)c2nc3nc(C)cc(C(F)F)n3n2)cc1	Mcl1-Noxa inh 57.6 (no result: Biofilm kill mix)
O=C1C(Cl)=C(Nc2ccccc2O)C(=O)N1c1ccccc1	Mcl1-Noxa inh 70.2 (no result: Biofilm kill mix)
CS(=O)(=O)NN1C(=O)c2ccccc2NC1c1ccccc1 (stereo not drawn)	Bim-Mcl-1 43.0
CCOC(=O)N1CCN(c2c(NCCCN(CC)Cc3ccccc3)c(=O)c2=O)CC1	Mcl1-Noxa inh 76.5 (no result: Biofilm kill mix)
COc1ccccc1NC(=S)NC(NC(=O)CC(C)C)C(Cl)(Cl)Cl (stereo not drawn)	none
CCOc1ncccc1C(=O)OCc1cccc([N+](=O)[O-])c1	none
O=S(=O)(Nc1nccs1)c1ccc(Nc2nnc(-c3ccccc3)c3ccccc23)cc1	Mcl1-Noxa inh 68.3
CCOc1ccc(NC(=O)c2ccc(F)c(S(=O)(=O)N3CCN(c4ccccn4)CC3)c2)cc1	14-3-3 Bad inh 75 (no result: Biofilm kill mix)
CCOC(=O)Cn1c(C)[n+](CC(=O)c2ccccc2)c2ccccc21	none (no result: Bim-Mcl-1)
COc1ccc2c(c1)nc(SCC(=O)c1cccs1)n2C	14-3-3 Bad inh 71 (no result: Biofilm kill mix)
CN(/N=C/c1ccncc1)C1=NS(=O)(=O)c2ccccc21	14-3-3 Bad inh 79 (no result: Biofilm kill mix)
O=C(N/C(=C\c1ccc(Cl)cc1)C(=O)N1CCOCC1)c1ccc([N+](=O)[O-])cc1	none
COCCn1c(N)c(C(=S)NC(=O)c2cccs2)c(=O)[nH]c1=O	Mcl1-Noxa inh 70.1 (no result: Bim-Mcl-1)
Cc1ccc(OCCN2CCN(CC(O)Cn3c4ccccc4c4ccccc43)CC2)cc1 (stereo not drawn)	Mcl1 Bid PPI 66
CN(C1=NS(=O)(=O)c2ccccc21)c1ccc(OC(=O)c2ccncc2)cc1	none
Cc1cc(C)c(S(=O)(=O)/N=C2/C=C(SCC(=O)O)C(=O)c3ccccc32)cc1C	14-3-3 Bad inh 70, Mcl1-Noxa inh 87
COc1ccc(CCNc2c([N+](=O)[O-])c(=O)oc3ccccc23)cc1OC	none (no result: Biofilm kill mix)
CCOC(=O)N1CCN(C(=O)CSc2ccc3nnc(CCNC(=O)c4ccc(OC)cc4)n3n2)CC1	Mcl1 Bid PPI 88.9
COc1ccc(C(=O)NCc2nnc(SCC(=O)N3CCC(C)CC3)o2)cc1	none
COc1cc2c(C)nc3onc(-c4ccccc4)c3c2cc1OC	none (no result: Biofilm kill mix)
Cc1ccc(SCC(=O)Nc2ccc(C(=O)Nc3ccc(O)cc3)cc2)cc1	none
O=C(Cc1ccccc1)Nc1ccccc1N1CCOCC1	none (no result: Biofilm kill mix)
CCN(C(=O)COC(=O)c1cc(-c2ccc(C)o2)nc2ccccc12)C1CCS(=O)(=O)C1 (stereo not drawn)	Mcl1-Noxa inh 68
N/C(Cc1ccc([N+](=O)[O-])cc1)=N\OC(=O)C(c1ccccc1)c1ccccc1	none (no result: Biofilm kill mix)
O=C1NC(=S)N/C1=C/c1cccn1-c1ccc([N+](=O)[O-])cc1	Mcl1-Noxa inh 80
COc1ccc2nc(NNC(=O)c3cc(=O)c4ccccc4o3)sc2c1	Mcl1-Noxa inh 72
CC1CC(Nc2ccccc2N)=CC(=O)O1 (stereo not drawn)	none (no result: Biofilm kill mix)
CCOc1ccc(S(=O)(=O)N(CC(=O)N/N=C/c2ccc(-c3ccc([N+](=O)[O-])cc3)o2)c2ccccc2)cc1	Mcl1-Noxa inh 65 (no result: Biofilm kill mix)
Clc1ccccc1-c1nc2ccccc2[nH]1	Mcl1 Bid PPI 76.9 (no result: Bim-Mcl-1)
O=[N+]([O-])c1cc(Cl)cc(/C=N\Nc2ccccn2)c1O	Mcl1 Bid PPI 73.0 (no result: Biofilm kill mix)
COc1ccc2nc(NC(C)=O)sc2c1	none (no result: Biofilm kill mix)
CN1CCN(c2ccc(C(=O)c3cn(-c4ccc(F)c(Cl)c4)nn3)cc2)CC1	14-3-3 Bad inh 76.3
N#Cc1c(-c2ccco2)cc(-c2ccc(F)cc2)nc1N	Mcl1-Noxa inh 65.3 (no result: 14-3-3 Bad inh, Biofilm kill mix)
COc1cc(C(=O)NCC(=O)N/N=C(/C)c2cccs2)cc(OC)c1OC	none
CC(C)OCCCNC(=O)C(=O)N/N=C/c1ccc(OCc2ccccc2)cc1	none (no result: Bim-Mcl-1)
O=C1C=C(c2ccccc2)OC2(CCCC2)O1	none (no result: Biofilm kill mix)
Cc1ccccc1C(=O)NC(CC(C)C)C(=O)Nc1ccc(S(N)(=O)=O)cc1 (stereo not drawn)	none
COc1ccc(CN2CCN(C(=O)c3ccco3)CC2)cc1OC	none
Cc1ccc(NC(=O)c2cc(N3C(=O)C=CC3=O)ccc2N2CCOCC2)cc1	Mcl1-Noxa inh 54.6
O=C(NCCC(=O)N1CCOCCOCCOCCOCC1)OCc1ccccc1	none (no result: Bim-Mcl-1)
CCN(Cc1ccccc1)c1ccc(/C=N/N2CCOCC2)cc1	Mcl1-Noxa inh 64.4
COc1ccc(C(=O)Nc2nc3c(s2)Cc2cc(OC)ccc2-3)cc1	Mcl1-Noxa inh 86.4, Mcl1 Bid PPI 55.4 (no result: Biofilm kill mix)
NS(=O)(=O)c1ccc(CCNC(=O)CSc2nnc3ccccn23)cc1	none
Cc1ccc2cc(C(=O)O)c(C)nc2c1	14-3-3 Bad inh 79 (no result: Biofilm kill mix)
CSc1nc(-c2ccco2)nn1S(=O)(=O)c1ccc(C)cc1	none (no result: Biofilm kill mix)
COC(=O)c1ccc(-c2noc(CN3CCCC(CNC(C)=O)C3)n2)cc1 (stereo not drawn)	none
Cc1ccc(CSCC(=O)NCc2ccco2)cc1	14-3-3 Bad inh 89
O=C(NC1CC1)c1cc(Cl)ccc1[N+](=O)[O-]	Mcl1-Noxa inh 71.3 (no result: Biofilm kill mix)
CCOc1cc(CNc2ccc(N3CCCC3)cc2)cc(Cl)c1OC	Mcl1-Noxa inh 76.0
CCOC(=O)C1=C(N)N(c2cc(S(=O)(=O)N3CCOCC3)ccc2Cl)C(=O)C1	none

Screening data (PubChem)
